Measured values from different studies.
Target: Cyclin-dependent kinase-like 5 (CDKL5, Homo sapiens, UniProt O76039)
One construct used (O76039 1-960): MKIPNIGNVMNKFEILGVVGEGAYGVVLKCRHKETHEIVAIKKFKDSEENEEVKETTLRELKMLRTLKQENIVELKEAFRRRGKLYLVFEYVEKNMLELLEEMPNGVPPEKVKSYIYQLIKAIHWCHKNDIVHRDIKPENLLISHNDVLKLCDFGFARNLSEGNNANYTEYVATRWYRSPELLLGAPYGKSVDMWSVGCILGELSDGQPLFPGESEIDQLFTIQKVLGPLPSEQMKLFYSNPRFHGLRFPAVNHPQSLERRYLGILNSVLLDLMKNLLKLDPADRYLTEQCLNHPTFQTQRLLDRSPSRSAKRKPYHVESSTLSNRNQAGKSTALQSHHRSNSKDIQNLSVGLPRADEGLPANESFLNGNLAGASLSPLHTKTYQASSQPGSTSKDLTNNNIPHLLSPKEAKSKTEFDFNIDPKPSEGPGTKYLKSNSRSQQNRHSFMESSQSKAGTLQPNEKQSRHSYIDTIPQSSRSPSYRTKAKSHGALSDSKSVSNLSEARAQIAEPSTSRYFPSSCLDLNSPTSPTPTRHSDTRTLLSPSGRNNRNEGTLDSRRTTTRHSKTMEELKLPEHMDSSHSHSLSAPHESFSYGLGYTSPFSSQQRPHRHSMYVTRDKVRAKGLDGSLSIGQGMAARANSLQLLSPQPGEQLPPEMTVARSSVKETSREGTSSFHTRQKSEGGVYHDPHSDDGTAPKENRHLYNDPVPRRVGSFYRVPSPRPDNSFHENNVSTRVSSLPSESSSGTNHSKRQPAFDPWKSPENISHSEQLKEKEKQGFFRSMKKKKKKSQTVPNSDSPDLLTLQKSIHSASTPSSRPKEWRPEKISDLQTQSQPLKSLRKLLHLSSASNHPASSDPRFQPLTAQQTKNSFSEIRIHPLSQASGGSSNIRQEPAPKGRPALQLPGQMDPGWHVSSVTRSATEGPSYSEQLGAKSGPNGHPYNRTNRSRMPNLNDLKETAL

Compound | assay | conditions | remaining binding [%]
F[C@@H]1CCN(c2nccc(-c3cnn4ncccc34)n2)C1 | binding | 1 µM | 100
O=C(NCc1ncc(C(F)(F)F)cc1Cl)c1ccc2c(c1)C1(CCS(=O)(=O)CC1)[C@H](C1CC1)N2S(=O)(=O)c1ccc(F)cc1 | cell-free assay, competition with immobilised ligand | 1 µM | 78
COc1ccnn2ncc(-c3ccnc(N(C)C)n3)c12 | binding | 1 µM | 86
Nc1ncc2c(n1)-c1c([nH]c3ccc(C#CC4CC4)cc13)CCCC2 | binding, competition with immobilised ligand | 1 µM | 90
CNCc1ccccc1-c1csc([C@@H](C)Nc2nc(C)nc3cc(OC)c(OC)cc23)c1 | cell-free assay, competition with immobilised ligand | 1 µM | 94
CN(CCCC(F)(F)F)c1nccc(-c2cnn3ncccc23)n1 | binding | 1 µM | 100
CS(=O)(=O)N1CCCC(NC(=O)[C@H](CCC2CCCCC2)NC(=O)c2ccc(CNc3ncnc4c3nnn4-c3ccccc3)cc2)C1 (some centres unmarked) | cell-free assay, competition with immobilised ligand | 0.1 µM | 100
CN(C)c1nccc(-c2cnn3ncccc23)n1 | binding | 1 µM | 100
CC(=O)Nc1c(C(C)=O)c(=O)n(C)c2nc(-c3ccc(Cl)cc3Cl)c(-c3ccc(Cl)cc3)cc12 | cell-free assay, competition with immobilised ligand | 1 µM | 100
c1cncc(-c2cccc(Nc3nccc(NC4CCCCC4)n3)c2)c1 | binding, competition with immobilised ligand | 10 µM | 38
O=C(c1ccc(Nc2ncc(Cl)c(-c3ccc(Cl)s3)n2)cc1)N1CCC(N2CCCC2)CC1 | binding, competition with immobilised ligand | 1 µM | 26
N[C@@H]1CCN(c2nccc(-c3cnn4ncccc34)n2)C1 | binding | 1 µM | 100
O=C(NCCCN1CCOCC1)c1ccc(Nc2ncc(Cl)c(-c3ccc(Cl)s3)n2)cc1 | binding, competition with immobilised ligand | 1 µM | 26
CC(C)CC(=O)N1CCc2nc(-c3ccc(Br)cc3)nc(N(C)Cc3ccccc3)c2C1 | cell-free assay, competition with immobilised ligand | 0.1 µM | 100
O=C(NCC1CCOCC1)c1n[nH]cc1NC(=O)c1c(F)cccc1F | binding, competition with immobilised ligand | 1 µM | 30
O=C(c1ccc(Nc2ncc(Cl)c(-c3cc4ccccc4s3)n2)cc1)N1CCC(N2CCCC2)CC1 | binding, competition with immobilised ligand | 1 µM | 32
CC1=C(C#N)C(c2ccc3c(c2)c(NC(=O)c2ccccc2C)nn3C)C(C#N)=C(C)N1 | binding, competition with immobilised ligand | 1 µM | 79
COc1cnc(Nc2cccc(S(N)(=O)=O)c2)nc1N1CCN(c2ccccc2)C(=O)C1 | binding, competition with immobilised ligand | 1 µM | 100
C[C@H]1CCN(c2nccc(-c3cnn4ncccc34)n2)C1 | binding | 1 µM | 100
CCN1CCN(Cc2ccc(C(=O)Nc3ccc(C)c(Oc4ccc5c(c4)CC(=O)N5)c3)cc2C(F)(F)F)CC1 | binding, competition with immobilised ligand | 1 µM | 100
